In brackets after ≈: the same amount, converted by molar mass.
Columns and labels:
[1] = Inhibition of Mycobacterium tuberculosis AlaDH using L-alanine as substrate after 20 mins by spectrophotometry
Procedure, shortened: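 125 mM glycine-KOH buffer pH 10.2, 1 mM NAD⁺, 50 mM L-alanine, enzyme at a level set by range finding; 20 min at 37°C. NADH formation from oxidative deamination monitored continuously at 340 nm. Compounds tested at 25 to 0.5 µM; background measured without enzyme. IC₅₀ by software analysis.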

[2] = system: Mycobacterium tuberculosis; experiment: Antimycobacterial activity against Mycobacterium tuberculosis H37Rv ATCC 27294 after 28 days by agar dilution method; type: functional; details: H37Rv ATCC 27294, 672 h
Procedure, shortened: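 Two-fold serial dilutions incorporated into Middlebrook 7H11 agar with OADC, final 50 to 0.78 µg/mL. Inoculum from fresh 7H11 slants adjusted to 1 mg/mL wet weight in 0.05% Tween 80 saline, diluted 10^-2 (~10⁷ cfu/mL). 5 µL spotted per tube; 37 °C, read after 28 days. MIC = lowest concentration completely inhibiting growth; duplicates.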

[3] = Cytotoxicity against mouse RAW264.7 cells at 50 uM after 48 hrs by MTT assay; type: cell-based; details: read-out: INH
Procedure, shortened: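 RAW 264.7 cells grown in RPMI with 10% FBS plus penicillin/streptomycin to 80-90% confluency, seeded ~5,000 cells/well on poly-L-lysine plates, 24 h at 37°C, 5% CO₂. Compounds at 50 µM for 48 h; MTT (0.5 mg/ml) added for 3 h at 37°C; formazan read at 595 nm.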

[4] = system: Mycobacterium tuberculosis; experiment: Binding affinity to Mycobacterium tuberculosis AlaDH assessed as protein-ligand stabilization by measuring shift in melting temperature by differential scanning fluorimetry
Procedure, shortened: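 Thermal shift assay on MTB L-AlaDH with Sypro Orange dye in a real-time PCR instrument. Samples equilibrated at 25°C for 3 min, then heated to 95°C in 0.1°C steps with fluorescence read at each step. Tm of protein-ligand complex compared with native protein Tm.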

[5] = system: Mycobacterium tuberculosis; experiment: Antimycobacterial activity against dormant Mycobacterium tuberculosis H37Rv model assessed as log reduction at 10 ug/ml incubated for 7 days measured after 28 days in presence of nutrient deprived condition; type: functional
Procedure, shortened: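 H37Rv grown in 7H9/OADC, pelleted, washed twice and resuspended in PBS in sealed bottles, starved 6 weeks at 37°C. Treated at 10 µg/ml for 7 days. Suspensions diluted 10-fold to 10^-6 in 7H9/OADC and plated in triplicate; 37°C for 28 days without agitation. Wells with visible growth scored positive, MPN calculated statistically.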

Structure (SMILES) | IC50 ([1]; read-out: IC50) [nM] | MIC [2] [µM] | cytotoxicity at 48 h, 50 µM [3] [%] | ΔTm [4] [°C] | FC [5] | IC50 [1]
CC(C)(C)OC(=O)N1CCc2c(sc(NC(=O)c3ccc(Cl)cc3)c2C(N)=O)C1 | 580 | 1.79 (≈ 0.78 µg/mL) | 37.3 | 1.8 |  | 
NC(=O)c1c(NC(=O)c2ccc(Cl)cc2)sc2c1CCN(C(=O)c1ccccc1)C2 | 1500 | 28.5 (≈ 12.5 µg/mL) | 42.5 |  | 2 | 
N=C1S/C(=C\c2ccc(OCc3ccccc3)cc2)C(=O)N1c1ncccn1 | 7520 | 4.02 (≈ 1.56 µg/mL) | 26.6 |  |  | 
N=C1S/C(=C\c2ccc(OCc3ccccc3)cc2)C(=O)N1c1ccc(Br)cc1 | 22300 | 3.35 (≈ 1.56 µg/mL) | 7.83 |  |  | 
N=C1S/C(=C\c2ccc(OCc3ccccc3)cc2)C(=O)N1c1ccccc1[N+](=O)[O-] | 15000 | 58 (≈ 25 µg/mL) | 24.4 |  | 2 | 
NNC(=O)c1ccncc1 [ISONIAZID] |  | 0.72 (≈ 0.0987 µg/mL) |  |  | 1.2 | Not Active
N=C1S/C(=C\c2ccc(OCc3ccccc3)cc2)C(=O)N1c1ccccn1 | 2120 | 8.06 (≈ 3.12 µg/mL) | 37.2 |  | 2 | 
CN1CCc2c(sc(NC(=O)c3ccc(OCc4ccccc4)cc3)c2C(N)=O)C1 | 1220 | 15.3 (≈ 6.47 µg/mL) | 37.6 |  | 2 | 
CN1CCc2c(sc(NC(=O)c3ccc(Oc4ccccc4)cc3)c2C(N)=O)C1 | 730 | 1.85 (≈ 0.754 µg/mL) | 58.9 |  | 2 | 
CC(C)(C)OC(=O)N1CCc2c(sc(NC(=O)c3ccc(OCc4ccccc4)cc3)c2C(N)=O)C1 | 640 | 1.53 (≈ 0.777 µg/mL) | 52.1 |  | 2 | 
CC(=O)N1CCc2c(sc(NC(=O)C3CC3)c2C(N)=O)C1 | 20100 |  |  |  |  | 
Cc1cccc(N2C(=N)S/C(=C\c3ccc(OCc4ccccc4)cc3)C2=O)n1 | 9440 | 1.94 (≈ 0.779 µg/mL) | 25.1 |  |  | 
NC(=O)c1c(NC(=O)c2ccc(OCc3ccccc3)cc2)sc2c1CCN(Cc1ccccc1)C2 | 810 | 12.6 (≈ 6.26 µg/mL) | 24 |  | 2 | 
CC(C)(C)OC(=O)N1CCc2c(sc(NC(=O)c3ccc(Oc4ccccc4)cc3)c2C(N)=O)C1 | 1120 | 6.33 (≈ 3.12 µg/mL) | 26.9 |  | 2 | 
N=C1S/C(=C\c2ccc(OCc3ccccc3)cc2)C(=O)N1c1ccc([N+](=O)[O-])cc1 | 6160 | 7.23 (≈ 3.12 µg/mL) | 17.3 |  |  | 
CC[C@@H](CO)NCCN[C@@H](CC)CO [ETHAMBUTOL] |  | 7.64 (≈ 1.56 µg/mL) |  |  |  | Not Active
Cc1cccc(C)c1N1C(=N)S/C(=C\c2ccc(OCc3ccccc3)cc2)C1=O | 1740 | 60.4 (≈ 25 µg/mL) | 38.7 | 1.4 | 2 | 
CC(=O)N1CCc2c(sc(NC(=O)c3ccc(Cl)cc3)c2C(N)=O)C1 | 640 | 4.13 (≈ 1.56 µg/mL) | 38.4 | 1.7 |  | 
NC(=O)c1c(NC(=O)c2ccc(Cl)cc2)sc2c1CCN(Cc1ccccc1)C2 | 1140 | 3.67 (≈ 1.56 µg/mL) | 11.1 |  | 2 | 
N=C1S/C(=C\c2ccc(OCc3ccccc3)cc2)C(=O)N1c1ncc([N+](=O)[O-])s1 | 6770 |  |  |  |  | 

Structure (SMILES) | IC50 ([1]; read-out: IC50) [nM] | MIC [2] [µM] | cytotoxicity at 48 h, 50 µM [3] [%] | ΔTm [4] [°C] | FC [5] | IC50 [1]
N=C1S/C(=C\c2ccc(OCc3ccccc3)cc2)C(=O)N1c1ccc(Cl)cc1 | 7010 | 7.42 (≈ 3.12 µg/mL) | 16.4 |  |  | 
Cc1ccc(C)c(N2C(=N)S/C(=C\c3ccc(OCc4ccccc4)cc3)C2=O)c1 | 1340 | 15.1 (≈ 6.26 µg/mL) | 45.8 | 4.6 | 2 | 
CC(=O)N1CCc2c(sc(NC(=O)c3ccc(OCc4ccccc4)cc3)c2C(N)=O)C1 | 630 | 1.56 (≈ 0.701 µg/mL) | 11.6 |  | 2 | 
NC(=O)c1c(NC(=O)c2ccc(Oc3ccccc3)cc2)sc2c1CCN(Cc1ccccc1)C2 | 780 | 3.58 (≈ 1.73 µg/mL) | 23.6 |  | 2 | 
N=C1S/C(=C\c2ccc(OCc3ccccc3)cc2)C(=O)N1c1cccc([N+](=O)[O-])c1 | 5560 | 14.5 (≈ 6.26 µg/mL) | 52.9 |  |  | 
N#C/C(=C\c1cccs1)c1nc2cc([N+](=O)[O-])ccc2[nH]1 | 21300 |  |  |  |  | 
N=C1S/C(=C\c2ccc(OCc3ccccc3)cc2)C(=O)N1c1ccc(Cl)cc1Cl | 3490 | 13.8 (≈ 6.27 µg/mL) | 13.8 |  | 2 | 
N=C1S/C(=C\c2ccc(OCc3ccccc3)cc2)C(=O)N1c1ccc(F)cc1 | 8550 | 7.72 (≈ 3.12 µg/mL) | 10.5 |  | 2 | 
N=C1S/C(=C\c2ccc(OCc3ccccc3)cc2)C(=O)N1c1ccccc1 | 2270 | 16.2 (≈ 6.26 µg/mL) | 37.9 |  |  | 
COc1ccc(NC(=O)N2CCc3c(sc(NC(=O)c4ccc([N+](=O)[O-])s4)c3C(N)=O)C2)cc1 | 8170 |  |  |  |  | 
CO[C@H]1/C=C/O[C@@]2(C)Oc3c(C)c(O)c4c(O)c(c(/C=N/N5CCN(C)CC5)c(O)c4c3C2=O)NC(=O)/C(C)=C\C=C\[C@H](C)[C@H](O)[C@@H](C)[C@@H](O)[C@@H](C)[C@H](OC(C)=O)[C@@H]1C [RIFAMPIN] |  | 0.15 (≈ 0.123 µg/mL) |  |  | 2 | Not Active
CC(=O)N1CCc2c(sc(NC(=O)c3ccc(Oc4ccccc4)cc3)c2C(N)=O)C1 | 660 | 6.11 (≈ 2.66 µg/mL) | 32.9 |  |  | 
COc1c(N2C[C@@H]3CCCN[C@@H]3C2)c(F)cc2c(=O)c(C(=O)O)cn(C3CC3)c12 [MOXIFLOXACIN] |  | 1.24 (≈ 0.498 µg/mL) |  |  | 2.5 | Not Active
NC(=O)c1c(NC(=O)c2ccc(OCc3ccccc3)cc2)sc2c1CCN(C(=O)c1ccccc1)C2 | 800 | 12.9 (≈ 6.62 µg/mL) | 13.7 |  | 2 | 
CN1CCc2c(sc(NC(=O)c3ccc(Cl)cc3)c2C(N)=O)C1 | 670 | 8.95 (≈ 3.13 µg/mL) | 38.5 |  | 2 | 
CCc1nc(Nc2ccccc2)c2c3c(sc2n1)CCCC3 | 15100 |  |  |  |  | 
Cc1ccc(N2C(=N)S/C(=C\c3ccc(OCc4ccccc4)cc3)C2=O)c(C)c1 | 6080 | 1.88 (≈ 0.779 µg/mL) | 36.8 |  |  | 
Cc1c(Cl)cccc1N1C(=N)S/C(=C\c2ccc(OCc3ccccc3)cc2)C1=O | 13000 | 14.4 (≈ 6.26 µg/mL) | 59.7 |  |  | 
NC(=O)c1c(NC(=O)c2ccc(Oc3ccccc3)cc2)sc2c1CCN(C(=O)c1ccccc1)C2 | 1110 | 3.47 (≈ 1.73 µg/mL) | 4.71 |  | 2 | 

From ChEMBL document CHEMBL3407436, “Design and development of novel Mycobacterium tuberculosis L-alanine dehydrogenase inhibitors” (Eur J Med Chem, 2015)
